Screening results: PubChem, several laboratories
KLK7 zymogen act = activates the human kallikrein-7 zymogen | P49862 | 0.9% of 370,000 active | activation, % at 7 µM | purified proKLK7, EDANS-DABCYL substrate fluorescence; 100% is mature enzyme control, 0% vehicle;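 active means activation above the mean of all tested compounds plus 3 SD, computed per campaign excluding outliers beyond control limits, cut at about 13% in these data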
RanGTP-Impb inh = inhibitors of RanGTP-importin-beta interaction, primary screen, biochemical, FRET, CFP-Ran, YFP-importin-beta, homogeneous; 1.1% of 300,000 active; cell-free CFP-Ran/YFP-importin-beta FRET ratio; inhibition, % (concentration not given with the values);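 active means more than half of the replicate wells show a fall in the fluorescence ratio signal beyond about 16%, limit read from the data, passing the limit was not always enough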;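 further: 0% = DMSO wells and 100% = Ran loaded with GDP instead of GTP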
Runt-SMMHC FRET = inhibitors of human RUNX1 Runt domain binding to CBFb-SMMHC; Q01196+Q13951; Cerulean-Runt/Venus-CBFb-SMMHC FRET ratio 530/480, 1 h; inhibition, % at 20 µM; 0.74% of 220,000 active; AID 1434;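 active means mean inhibition across duplicate retests at 20 µM reaching about 50%, limit read from the data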;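 further: 0% = DMSO wells and 100% = wells with excess untagged CBFb-SMMHC; inhibitors lower the FRET ratio by blocking Runt binding to CBFb-SMMHC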
Wee1 degr inh = human Wee1 degradation inhibition, primary screen | P30291 | HeLa Luc-Wee1K328M stability, luciferase luminescence; 100% = proteasome inhibitor MG132 effect | reporter increase, % at 5 µM | 1.2% of 220,000 active | AID 1321;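 active means activation above the mean of all tested compounds plus 3 SD, set per screening run, cut at about 8.8% in these data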;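 further: cells exposed to compound for 20 h before luminescence read; 0% = DMSO alone and 100% = MG132 at 30 µM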
Target sequence (P30291 whole entry K328M): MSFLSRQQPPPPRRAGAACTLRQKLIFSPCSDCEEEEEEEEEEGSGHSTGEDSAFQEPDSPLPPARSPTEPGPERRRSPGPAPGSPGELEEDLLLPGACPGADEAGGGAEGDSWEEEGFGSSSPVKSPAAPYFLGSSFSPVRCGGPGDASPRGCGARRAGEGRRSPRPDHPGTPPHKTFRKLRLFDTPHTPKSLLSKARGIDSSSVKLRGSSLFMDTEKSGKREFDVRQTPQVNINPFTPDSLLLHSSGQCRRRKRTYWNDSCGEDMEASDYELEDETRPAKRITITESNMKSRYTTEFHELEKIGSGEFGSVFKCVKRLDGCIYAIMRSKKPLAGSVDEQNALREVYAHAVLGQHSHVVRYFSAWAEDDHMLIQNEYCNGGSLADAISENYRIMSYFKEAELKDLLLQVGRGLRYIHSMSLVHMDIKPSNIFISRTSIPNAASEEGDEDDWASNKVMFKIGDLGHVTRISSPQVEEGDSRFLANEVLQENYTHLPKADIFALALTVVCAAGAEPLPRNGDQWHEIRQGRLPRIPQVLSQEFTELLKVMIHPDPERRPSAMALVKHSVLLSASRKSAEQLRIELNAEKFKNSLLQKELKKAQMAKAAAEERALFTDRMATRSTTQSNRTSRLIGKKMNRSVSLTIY
AI-2 QS mod = Vibrio harveyi AI-2 quorum sensing modulation; activity change, % at 7.5 µM; Vibrio harveyi JMH597 AI-2 luminescence/OD600 ratio, 9 h; hits give low values; strain lacks LuxN and CqsS sensors; 0 = neutral-control median; AID 2094; 0.4% of 300,000 active; in the data active means activity change below about -75%, passing the limit was not always enough;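 further: luminescence divided by OD600 gain over 9 h not by final OD600 alone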
Runt-CBFb FRET = blocks binding of human RUNX1 Runt domain to CBFb | Cerulean-Runt/Venus-CBFb FRET ratio 530/480, 1 h | inhibition, % at 20 µM | 0.46% of 220,000 active;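 active means inhibition over about 50% at 20 µM in the single-dose screen, limit read from the data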;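 further: 0% = DMSO wells and 100% = excess unlabeled CBFb competitor control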
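test system = Cerulean-Runt domain fusion protein, energy donor | probe or stimulus = Venus-CBFb binding partner, 100 nM | incubation = two 1 h room-temperature incubations shielded from light | detection = fluorescence energy transfer, 422 nm excitation, 530/480 nm emission | measure = loss of energy transfer signal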
proKLK7 act conf = confirmation of human kallikrein-7 zymogen activators. shares compounds with KLK7 zymogen act. purified proKLK7, EDANS-DABCYL substrate fluorescence; scaled: vehicle 0, mature enzyme 100. activation, % at 7 µM. 68% of 3,200 active. AID 686949;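 active means activation, as change over the incubation, above the mean of all tested compounds plus 3 SD, cut at about 13% in these data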
EDANS interfere = fluorescence interference counter-screen for KLK7 activators. EDANS-DABCYL substrate fluorescence interference, no enzyme, 4 h; solvent 0%, active enzyme control 100%. 80% of 3,200 active. activation, % at 7 µM. shares compounds with KLK7 zymogen act;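 active means activation above the all-compound mean plus 3 SD, ignoring values outside control-based bounds, cut at about 4.8% in these data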;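 further: value is the 4 h activation minus the activation read at time zero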
The depositor's hits bear a star. Only some compounds are listed: those with a hit (about 2.9% of all), similar ones and a draw of the others.

`N=c1c(C(=O)NCCc2ccccc2)cc2c(=O)n3ccccc3nc2n1CC1CCCO1` (configuration not stated) gave KLK7 zymogen act 99*, RanGTP-Impb inh 179*, AI-2 QS mod 17, proKLK7 act conf 9 and EDANS interfere 7.7*.
CCOC(=O)C1=C2c3cc(OC)c(OC)cc3CC(C)(C)N2C(=O)C1=O was read as KLK7 zymogen act 24*, RanGTP-Impb inh -1, Runt-SMMHC FRET 6, Wee1 degr inh 1, AI-2 QS mod 11, Runt-CBFb FRET 0, proKLK7 act conf 5 and EDANS interfere 5.9*.
O=C(Nc1ccc(C2=CN(Cc3ccccc3)CCC2=O)cc1)OCc1ccccc1 was read as KLK7 zymogen act 20*, proKLK7 act conf 0 and EDANS interfere 1.
For COc1ccc(-n2nc3c(c2NC(=O)COc2ccccc2OC)CS(=O)(=O)C3)cc1 the results were KLK7 zymogen act 0.
Screening COc1ccc(C2Nc3ccccc3C(=O)N2NS(=O)(=O)c2ccccc2)cc1OC (configuration not stated) returned KLK7 zymogen act 17*, RanGTP-Impb inh -3, Runt-SMMHC FRET 5, Wee1 degr inh -1, AI-2 QS mod 4, Runt-CBFb FRET 0, proKLK7 act conf 4 and EDANS interfere 9.0*.
COc1ccccc1Oc1c(C)oc2c(CN3CCN(C)CC3)c(O)ccc2c1=O was read as KLK7 zymogen act 77*, RanGTP-Impb inh inconclusive, Runt-SMMHC FRET 3, Wee1 degr inh 0, AI-2 QS mod 7, Runt-CBFb FRET 6, proKLK7 act conf 69* and EDANS interfere 76*.
Screening COc1cccc(CN(C)Cc2cc(=O)oc3cc(O)c(Cl)cc23)c1 returned KLK7 zymogen act 38*, RanGTP-Impb inh 77*, AI-2 QS mod 3, proKLK7 act conf 28* and EDANS interfere 37*.
For COc1ccc(CC(NC(C)=O)C(=O)NC2CCN(C(=O)C3CCCCC3)CC2)cc1OC (configuration not stated) the results were KLK7 zymogen act 1, RanGTP-Impb inh -1 and AI-2 QS mod 8.
Screening COc1cccc(N=c2oc3cc(O)ccc3cc2C(=O)NCC2CCCO2)c1 (configuration not stated) returned KLK7 zymogen act 66*, RanGTP-Impb inh 180*, Runt-SMMHC FRET 90*, Wee1 degr inh -1, AI-2 QS mod 16, Runt-CBFb FRET 52*, proKLK7 act conf 9 and EDANS interfere 6.5*.
`O=C(NCc1ccco1)/C(=C/c1ccc(C(F)(F)F)cc1)c1nc2ccccc2[nH]1` gave KLK7 zymogen act 61*, RanGTP-Impb inh 3, Runt-SMMHC FRET 28, Wee1 degr inh 2, AI-2 QS mod 20, Runt-CBFb FRET 26, proKLK7 act conf 84* and EDANS interfere 96*.
Screening COCCCNC(=S)N/N=C/c1ccc(N(C)C)cc1 returned KLK7 zymogen act 26*, RanGTP-Impb inh 0, Runt-SMMHC FRET 14, Wee1 degr inh 3, AI-2 QS mod 16, Runt-CBFb FRET 4, proKLK7 act conf 41* and EDANS interfere 41*.
Screening CCOC(=O)C1CCN(C(=O)Nc2ccc3nc(C)c(C)nc3c2)CC1 returned KLK7 zymogen act 23*, RanGTP-Impb inh -8, Runt-SMMHC FRET -11, Wee1 degr inh 4, AI-2 QS mod 5, Runt-CBFb FRET -6, proKLK7 act conf 46* and EDANS interfere 53*.
